{"source": "ChEMBL document CHEMBL3870305", "about": "“Synthesis, biological evaluation and molecular modeling studies of imidazo[1,2-a]pyridines derivatives as protein kinase inhibitors” (Eur J Med Chem, 2016)", "key": {"[1]": {"target": "DYRK1A (Rattus norvegicus)", "experiment": "Inhibition of DYRK1A (unknown origin)"}, "[2]": {"target": "Casein kinase I delta/epsilon (Sus scrofa)", "experiment": "Inhibition of CK1 delta/epsilon (unknown origin)"}, "[3]": {"target": "Glycogen synthase kinase-3 alpha/beta (Sus scrofa)", "experiment": "Inhibition of GSK-3 alpha/beta (unknown origin)"}, "CLK1 (Mus musculus) [4]": {"target": "CLK1 (Mus musculus)", "experiment": "Inhibition of CLK1 (unknown origin)"}, "[5]": {"system": "DYRK1A (Rattus norvegicus)", "experiment": "Inhibition of DYRK1A (unknown origin) at 10 uM in presence of gamma[33P]ATP relative to control"}, "CLK1 (Mus musculus) [6]": {"system": "CLK1 (Mus musculus)", "experiment": "Inhibition of CLK1 (unknown origin) at 10 uM in presence of gamma[33P]ATP relative to control"}, "[7]": {"target": "CDK9/cyclin T1 (Homo sapiens) (UniProt O60563+P50750)", "experiment": "Inhibition of full length recombinant human CDK9/CyclinT expressed in baculovirus infected Sf9 insect cells at 10 uM using YSPTSPSYSPTSPSYSPTSPSKKKK as substrate in presence of gamma[33P]ATP"}, "[8]": {"target": "Cyclin-dependent kinase 1/cyclin B1 (Homo sapiens) (UniProt P06493+P14635)", "sequence (P06493 whole entry, looked up)": "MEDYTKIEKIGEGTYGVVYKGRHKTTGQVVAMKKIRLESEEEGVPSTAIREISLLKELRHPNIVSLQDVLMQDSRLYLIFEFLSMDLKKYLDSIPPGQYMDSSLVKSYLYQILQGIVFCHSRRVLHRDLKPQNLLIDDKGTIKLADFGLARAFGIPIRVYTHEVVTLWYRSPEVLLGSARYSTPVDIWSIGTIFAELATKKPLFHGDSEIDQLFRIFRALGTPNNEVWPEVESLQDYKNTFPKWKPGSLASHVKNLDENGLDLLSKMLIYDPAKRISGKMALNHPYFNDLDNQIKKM", "sequence (P14635 whole entry, looked up)": "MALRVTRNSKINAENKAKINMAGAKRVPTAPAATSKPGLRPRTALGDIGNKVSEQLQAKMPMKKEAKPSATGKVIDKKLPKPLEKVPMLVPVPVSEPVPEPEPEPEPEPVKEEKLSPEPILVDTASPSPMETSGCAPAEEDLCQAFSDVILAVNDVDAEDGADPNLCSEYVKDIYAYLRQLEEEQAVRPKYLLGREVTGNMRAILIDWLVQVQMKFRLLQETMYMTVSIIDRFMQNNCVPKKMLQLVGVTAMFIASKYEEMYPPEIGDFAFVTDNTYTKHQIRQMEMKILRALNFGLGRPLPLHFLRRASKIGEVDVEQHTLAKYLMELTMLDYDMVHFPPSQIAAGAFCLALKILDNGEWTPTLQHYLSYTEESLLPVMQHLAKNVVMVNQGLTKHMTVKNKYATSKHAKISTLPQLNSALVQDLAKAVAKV", "experiment": "Inhibition of full length recombinant human CDK1/CyclinB1 expressed in baculovirus infected Sf9 insect cells at 10 uM using histone H1 as substrate in presence of gamma[33P]ATP", "how_it_was_run": "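Buffer G (40 mM Tris pH 7.5, 20 mM MgCl2, 0.1 mg/ml BSA) with 0.8 µg/µl histone H1 and 15 µM [γ-33P]ATP. Compound tested at 10 µM; activity as % of the no-inhibitor control; n = 2, mean ± range.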"}, "[9]": {"target": "CDK2/Cyclin A2 (Homo sapiens) (UniProt P24941+P20248)", "experiment": "Inhibition of full length human CDK2/CyclinA at 10 uM using histone H1 as substrate in presence of gamma[33P]ATP", "assay_type": "protein-complex assay"}, "[10]": {"target": "Cyclin-dependent kinase 5/CDK5 activator 1 (Homo sapiens) (UniProt Q00535+Q15078)", "sequence (Q00535 whole entry)": "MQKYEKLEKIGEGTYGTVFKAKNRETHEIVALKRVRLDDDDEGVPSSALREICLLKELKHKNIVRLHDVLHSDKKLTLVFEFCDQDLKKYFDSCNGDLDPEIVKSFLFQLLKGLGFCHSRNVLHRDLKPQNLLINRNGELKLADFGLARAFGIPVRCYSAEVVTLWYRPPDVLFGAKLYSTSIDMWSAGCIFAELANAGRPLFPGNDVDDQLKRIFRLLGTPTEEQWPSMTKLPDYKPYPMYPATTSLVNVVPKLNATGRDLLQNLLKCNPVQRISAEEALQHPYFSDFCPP", "sequence (Q15078 99-307 partner limits assumed)": "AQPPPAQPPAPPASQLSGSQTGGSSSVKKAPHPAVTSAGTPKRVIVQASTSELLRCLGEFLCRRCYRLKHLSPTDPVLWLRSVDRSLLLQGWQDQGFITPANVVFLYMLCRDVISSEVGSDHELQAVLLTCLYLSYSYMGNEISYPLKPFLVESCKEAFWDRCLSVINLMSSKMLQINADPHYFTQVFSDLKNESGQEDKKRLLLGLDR", "experiment": "Inhibition of full length recombinant human CDK5/p25 expressed in bacteria at 10 uM using histone H1 as substrate in presence of gamma[33P]ATP", "how_it_was_run": "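Buffer B (25 mM MOPS pH 7, β-glycerophosphate, p-nitrophenyl-phosphate, EGTA, 15 mM MgCl2, DTT, orthovanadate) with 0.8 µg/µl histone H1 and 15 µM [γ-33P]ATP. Compound tested at 10 µM; activity as % of the no-inhibitor control; n = 2, mean ± range.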"}, "[11]": {"target": "Dual specificity protein kinase CLK1 (Mus musculus) (UniProt P22518)", "sequence (P22518 whole entry, looked up)": "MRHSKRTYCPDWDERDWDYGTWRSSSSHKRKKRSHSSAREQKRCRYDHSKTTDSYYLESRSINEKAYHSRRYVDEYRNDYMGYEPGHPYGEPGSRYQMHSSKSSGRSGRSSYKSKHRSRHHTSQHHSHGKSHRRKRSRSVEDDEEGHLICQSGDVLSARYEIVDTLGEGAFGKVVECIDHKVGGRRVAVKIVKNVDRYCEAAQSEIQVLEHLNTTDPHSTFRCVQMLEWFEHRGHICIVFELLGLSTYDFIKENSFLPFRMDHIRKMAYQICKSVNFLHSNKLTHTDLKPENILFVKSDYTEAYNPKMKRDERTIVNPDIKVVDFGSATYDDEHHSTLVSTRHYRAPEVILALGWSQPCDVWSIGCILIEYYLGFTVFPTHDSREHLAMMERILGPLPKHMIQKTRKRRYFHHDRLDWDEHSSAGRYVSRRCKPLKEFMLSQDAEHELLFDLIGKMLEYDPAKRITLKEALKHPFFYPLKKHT", "experiment": "Competitive inhibition of full length recombinant mouse CLK1 expressed in bacteria using GRSRSRSRSRSR peptide as substrate in presence of varying levels of ATP by double-reciprocal method"}}, "note": "The source made the active and inactive calls. No cut-off for these calls is given here."}
{"smiles": "COc1cccc(-c2cn3cc(Cl)ccc3n2)c1", "values": [{"measurement": "IC50", "setting": "[1]", "result": "> 10", "unit": "µM"}, {"measurement": "IC50", "setting": "[2]", "result": "> 10", "unit": "µM"}, {"measurement": "IC50", "setting": "[3]", "result": "> 10", "unit": "µM"}, {"measurement": "IC50", "setting": "CLK1 (Mus musculus) [4]", "result": "> 10", "unit": "µM"}]}
{"smiles": "NC(=O)c1cc(-c2cn3cc(F)ccc3n2)ccc1O", "values": [{"measurement": "IC50", "setting": "[1]", "result": 4.7, "unit": "µM"}, {"measurement": "inhibition", "setting": "[5]", "result": "> 50", "unit": "%"}, {"measurement": "IC50", "setting": "[2]", "result": "> 10", "unit": "µM"}, {"measurement": "IC50", "setting": "[3]", "result": "> 10", "unit": "µM"}, {"measurement": "inhibition", "setting": "CLK1 (Mus musculus) [6]", "result": "> 50", "unit": "%"}, {"measurement": "IC50", "setting": "CLK1 (Mus musculus) [4]", "result": 1.4, "unit": "µM"}]}
{"smiles": "COc1cc(OC)cc(-c2cn3cc(Cl)ccc3n2)c1", "values": [{"measurement": "IC50", "setting": "[1]", "result": "> 10", "unit": "µM"}, {"measurement": "IC50", "setting": "[2]", "result": "> 10", "unit": "µM"}, {"measurement": "IC50", "setting": "[3]", "result": "> 10", "unit": "µM"}, {"measurement": "IC50", "setting": "CLK1 (Mus musculus) [4]", "result": "> 10", "unit": "µM"}]}
{"smiles": "COc1cc(-c2cn3cc(Cl)ccc3n2)cc(OC)c1OC", "values": [{"measurement": "IC50", "setting": "[1]", "result": "> 10", "unit": "µM"}, {"measurement": "IC50", "setting": "[2]", "result": "> 10", "unit": "µM"}, {"measurement": "IC50", "setting": "[3]", "result": "> 10", "unit": "µM"}, {"measurement": "IC50", "setting": "CLK1 (Mus musculus) [4]", "result": "> 10", "unit": "µM"}]}
{"smiles": "NC(=O)c1cc(-c2cn3ccccc3n2)ccc1O", "values": [{"measurement": "IC50", "setting": "[1]", "result": 4, "unit": "µM"}, {"measurement": "inhibition", "setting": "[5]", "result": "> 50", "unit": "%"}, {"measurement": "IC50", "setting": "[2]", "result": "> 10", "unit": "µM"}, {"measurement": "IC50", "setting": "[3]", "result": "> 10", "unit": "µM"}, {"measurement": "inhibition", "setting": "CLK1 (Mus musculus) [6]", "result": "> 50", "unit": "%"}, {"measurement": "IC50", "setting": "CLK1 (Mus musculus) [4]", "result": 1, "unit": "µM"}]}
{"smiles": "NC(=O)c1cc(-c2cn3cc(N)ccc3n2)ccc1O", "values": [{"measurement": "IC50", "setting": "[1]", "result": "> 10", "unit": "µM"}, {"measurement": "IC50", "setting": "[2]", "result": "> 10", "unit": "µM"}, {"measurement": "IC50", "setting": "[3]", "result": "> 10", "unit": "µM"}, {"measurement": "IC50", "setting": "CLK1 (Mus musculus) [4]", "result": "> 10", "unit": "µM"}]}
{"smiles": "NC(=O)c1cc(-c2cn3cc(O)ccc3n2)ccc1O", "values": [{"measurement": "inhibition", "setting": "[7]", "result": "Active"}, {"measurement": "inhibition", "setting": "[8]", "result": "Active"}, {"measurement": "inhibition", "setting": "[9]", "result": "Active"}, {"measurement": "inhibition", "setting": "[10]", "result": "Active"}]}
{"smiles": "NC(=O)c1cc(-c2cn3cc(-c4ccc([N+](=O)[O-])cc4)ccc3n2)ccc1O", "values": [{"measurement": "IC50", "setting": "[1]", "result": "> 10", "unit": "µM"}, {"measurement": "IC50", "setting": "[2]", "result": "> 10", "unit": "µM"}, {"measurement": "IC50", "setting": "[3]", "result": "> 10", "unit": "µM"}, {"measurement": "IC50", "setting": "CLK1 (Mus musculus) [4]", "result": "> 10", "unit": "µM"}]}
{"smiles": "Oc1ccc(-c2cn3cc(Cl)ccc3n2)cc1", "values": [{"measurement": "IC50", "setting": "[1]", "result": "> 10", "unit": "µM"}, {"measurement": "IC50", "setting": "[2]", "result": "> 10", "unit": "µM"}, {"measurement": "IC50", "setting": "[3]", "result": "> 10", "unit": "µM"}, {"measurement": "IC50", "setting": "CLK1 (Mus musculus) [4]", "result": "> 10", "unit": "µM"}]}
{"smiles": "NC(=O)c1cc(-c2cn3cc(Cl)ccc3n2)ccc1O", "values": [{"measurement": "inhibition", "setting": "[7]", "result": "Active"}, {"measurement": "inhibition", "setting": "[8]", "result": "Active"}, {"measurement": "inhibition", "setting": "[9]", "result": "Active"}, {"measurement": "inhibition", "setting": "[10]", "result": "Active"}]}
{"smiles": "NC(=O)c1cc(-c2cn3cc(Br)ccc3n2)ccc1O", "values": [{"measurement": "IC50", "setting": "[1]", "result": 2.6, "unit": "µM"}, {"measurement": "inhibition", "setting": "[7]", "result": "Active"}, {"measurement": "inhibition", "setting": "[8]", "result": "Active"}, {"measurement": "inhibition", "setting": "[9]", "result": "Active"}, {"measurement": "inhibition", "setting": "[5]", "result": "> 50", "unit": "%"}, {"measurement": "IC50", "setting": "[2]", "result": "> 10", "unit": "µM"}, {"measurement": "IC50", "setting": "[3]", "result": "> 10", "unit": "µM"}, {"measurement": "inhibition", "setting": "CLK1 (Mus musculus) [6]", "result": "> 50", "unit": "%"}, {"measurement": "inhibition", "setting": "[11]", "result": "Active"}, {"measurement": "IC50", "setting": "CLK1 (Mus musculus) [4]", "result": 0.7, "unit": "µM"}, {"measurement": "inhibition", "setting": "[10]", "result": "Active"}]}
